Assays:
Assay type in all cases: functional
[1] = test system: Candida albicans; assay: Antibiofilm activity against Candida albicans 17a18 by two dimensional checkerboard dilution method in presence of diclofenac
Procedure, shortened: (§1)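 Preformed 48 h disk biofilms (RPMI 1640, MOPS pH 7, 37 °C), PBS-washed, exposed 24 h at 37 °C on rocker to two-dimensional checkerboard of anidulafungin plus NSAID in RPMI; NSAID final 0.1 µM to 100 mM. XTT reduction at 490 nm; SMIC = combination giving 50% metabolic reduction versus drug-free control; FIC index calculated; triplicate on different days.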

[2] = test system: Nakaseomyces glabratus; assay: Antibiofilm activity against Candida glabrata 18a10 after 48 hrs by XTT reduction assay relative to control; set-up: scale not given: the % may be the effect or the level left
Procedure, shortened: (§2)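 Biofilms grown on autoclaved PVC disks: 1·10^6 cfu ml-1 cells, adhesion 1.5 h at 37 °C shaking 100 rpm, PBS wash, then 48 h at 37 °C in RPMI 1640 (MOPS, pH 7). Metabolic activity read by XTT–menadione reduction, 2 h at 37 °C, supernatant formazan at 490 nm, relative to drug-free control; triplicate on different days.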

[3] = test system: Nakaseomyces glabratus; assay: Antibiofilm activity against Candida glabrata ATCC 15126 assessed as fractional inhibitory concentration by two dimensional checkerboard dilution method in presence of ibuprofen; procedure, shortened: as §1
[4] = test system: Candida albicans; assay: Antibiofilm activity against Candida albicans ATCC 10231 assessed as fractional inhibitory concentration by two dimensional checkerboard dilution method in presence of diclofenac; procedure, shortened: as §1
[5] = test system: Meyerozyma guilliermondii; assay: Antibiofilm activity against Candida guilliermondii a83 by two dimensional checkerboard dilution method in presence of aspirin
Procedure, shortened: (§3)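 Biofilms were grown on PVC disks from 2 ml of a 1·10^6 cfu/ml cell suspension. Adhesion ran 1.5 h at 37 °C with shaking at 100 rpm. Disks were PBS-washed, then matured 48 h at 37 °C in RPMI 1640 (MOPS, pH 7). Biofilms were washed again and given 24 h at 37 °C of anidulafungin/NSAID checkerboard combinations (NSAID final 0.1 µM–100 mM). Read-out was XTT-menadione (2 h, 37 °C, 490 nm). SMIC was defined as 50% reduction versus drug-free control, from which FICI was calculated. Triplicates were run on different days.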

[6] = test system: Meyerozyma guilliermondii; assay: Antibiofilm activity against Candida guilliermondii a410 assessed as fractional inhibitory concentration by two dimensional checkerboard dilution method in presence of ibuprofen; procedure, shortened: as §3
[7] = test system: Meyerozyma guilliermondii; assay: Antibiofilm activity against Candida guilliermondii a83 assessed as fractional inhibitory concentration by two dimensional checkerboard dilution method in presence of aspirin; procedure, shortened: as §3
[8] = test system: Meyerozyma guilliermondii; assay: Antibiofilm activity against Candida guilliermondii a410 by two dimensional checkerboard dilution method in presence of aspirin; procedure, shortened: as §3
[9] = test system: Candida albicans; assay: Antibiofilm activity against Candida albicans ATCC 90028 after 48 hrs by XTT reduction assay relative to control; set-up: scale not given: the % may be the effect or the level left; procedure, shortened: as §2
[10] = test system: Candida albicans; assay: Antibiofilm activity against Candida albicans ATCC 10231 by two dimensional checkerboard dilution method in presence of ibuprofen; procedure, shortened: as §1
[11] = test system: Candida albicans; assay: Antibiofilm activity against Candida albicans ATCC 24433 by two dimensional checkerboard dilution method in presence of ibuprofen; procedure, shortened: as §1
[12] = test system: Nakaseomyces glabratus; assay: Antibiofilm activity against Candida glabrata 18a10 assessed as fractional inhibitory concentration by two dimensional checkerboard dilution method in presence of aspirin; procedure, shortened: as §1
[13] = test system: Meyerozyma guilliermondii; assay: Antibiofilm activity against Candida guilliermondii a410 by two dimensional checkerboard dilution method in presence of ibuprofen; procedure, shortened: as §3
[14] = test system: Candida albicans; assay: Antibiofilm activity against Candida albicans ATCC 24433 by two dimensional checkerboard dilution method in presence of diclofenac; procedure, shortened: as §1
[15] = test system: Candida albicans; assay: Antibiofilm activity against Candida albicans ATCC 24433 at 1 mM after 24 hrs by XTT reduction assay relative to control; set-up: scale not given: the % may be the effect or the level left
Procedure, shortened: (§4)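 Biofilms grown on sterilized PVC disks: 1·10^6 cfu/ml Candida cells adhered for 1.5 h at 37 °C with shaking, washed with PBS, then matured 48 h at 37 °C in RPMI 1640 (MOPS, pH 7). Preformed biofilms were washed and exposed to drug, alone or in two-dimensional checkerboard combination, in RPMI 1640 for 24 h at 37 °C on a rocker.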

[16] = test system: Meyerozyma guilliermondii; assay: Antibiofilm activity against Candida guilliermondii a410 at 1 mM after 24 hrs by XTT reduction assay relative to control; set-up: scale not given: the % may be the effect or the level left; procedure, shortened: as §4
[17] = test system: Meyerozyma guilliermondii; assay: Antibiofilm activity against Candida guilliermondii ATCC 6260 at 0.1 uM to 100 mM after 48 hrs by XTT reduction assay relative to control; set-up: scale not given: the % may be the effect or the level left; procedure, shortened: as §4

**Q.** Which MIC [1] does the source give for `CCCCCOc1ccc(-c2ccc(-c3ccc(C(=O)N[C@@H]4C[C@@H](O)[C@@H](O)NC(=O)[C@@H]5[C@@H](O)[C@@H](C)CN5C(=O)[C@H]([C@@H](C)O)NC(=O)[C@H]([C@H](O)[C@@H](O)c5ccc(O)cc5)NC(=O)[C@@H]5C[C@@H](O)CN5C(=O)[C@H]([C@H](C)O)NC4=O)cc3)cc2)cc1` here?
**A.** Its MIC is 0.1 µg/mL.

**Q.** What about the Activity [2] of the same compound?
**A.** Its Activity is 37.42%.

**Q.** And the Ratio [3]?
**A.** Its Ratio is 0.05.

**Q.** And the Ratio [4]?
**A.** The Ratio was 0.05.

**Q.** What about the MIC [5] of the same compound?
**A.** Its MIC is 0.1 µg/mL.

**Q.** What about the Ratio [6] of the same compound?
**A.** The Ratio was 0.2.

**Q.** And the Ratio [7]?
**A.** Its Ratio is 0.05.

**Q.** And the MIC [8]?
**A.** The MIC was 0.1 µg/mL.

**Q.** And the Activity [9]?
**A.** The Activity was 16.09%.

**Q.** And the MIC [10]?
**A.** The MIC was 0.4 µg/mL.

**Q.** And the MIC [11]?
**A.** The MIC was 0.4 µg/mL.

**Q.** What about the Ratio [12] of the same compound?
**A.** The Ratio was 0.05.

**Q.** And the MIC [13]?
**A.** Its MIC is 0.4 µg/mL.

**Q.** And the MIC [14]?
**A.** The MIC was 0.1 µg/mL.

**Q.** Which Activity [15] does the source give for `CC(=O)Oc1ccccc1C(=O)O` [ASPIRIN] here?
**A.** Its Activity is 48.75%.

**Q.** What about the Activity [16] of the same compound?
**A.** Its Activity is 43.25%.

**Q.** Which Activity [17] does the source give for `O=C([O-])Cc1ccccc1Nc1c(Cl)cccc1Cl.[Na+]` [DICLOFENAC SODIUM] here?
**A.** Its Activity is 60.98%.
